ChEMBL document CHEMBL3421541, “Benzaldehyde Schiff bases regulation to the metabolism, hemolysis, and virulence genes expression in vitro and their structure-microbicidal activity relationship” (2015)
Converted amounts (≈) assume the structure as drawn. The source made the active and inactive calls.

Legend:
Bacillus subtilis [1] = assay: Antibacterial activity against Bacillus subtilis assessed as growth inhibition at 100 umol/L after 8 hrs by ELISA plate reader analysis relative to control; assay type: functional; conditions: read-out: GI
Procedure, shortened: (§1)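 Bacteria were seeded at 1×10^5 CFU/mL in LB, and compound was added to 100 µmol/L final. Compounds came from DMSO stock, with DMSO ≤1% (v/v) final. Cultures were shaken at 37 °C for 8 h and read at OD450. Inhibition % = (OD vehicle control − OD sample)/OD vehicle control × 100. Values are the mean of three independent experiments.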

Staphylococcus aureus [2] = assay: Antibacterial activity against Staphylococcus aureus assessed as growth inhibition at 100 umol/L after 8 hrs by ELISA plate reader analysis relative to control; assay type: functional; conditions: read-out: GI; procedure, shortened: as §1
Bacillus subtilis [3] = assay: Antibacterial activity against Bacillus subtilis assessed as lowest concentration required to reduce growth by 1% after 8 hrs by ELISA plate reader analysis relative to control; assay type: functional
Procedure, shortened: (§2)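 MBC was found by broth microdilution. Inocula of 1×10^5 CFU/mL in LB were shaken at 37 °C with a series of compound concentrations, then read at OD450. MBC was defined as the lowest concentration reducing growth by 1% versus the inoculum control. Three independent experiments were run.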

Staphylococcus aureus [4] = assay: Antibacterial activity against Staphylococcus aureus assessed as lowest concentration required to reduce growth by 1% after 8 hrs by ELISA plate reader analysis relative to control; assay type: functional; procedure, shortened: as §2
Escherichia coli [5] = assay: Antibacterial activity against Escherichia coli assessed as growth inhibition at 100 umol/L after 8 hrs by ELISA plate reader analysis relative to control; assay type: functional; conditions: read-out: GI; procedure, shortened: as §1
Escherichia coli [6] = assay: Antibacterial activity against Escherichia coli assessed as lowest concentration required to reduce growth by 1% after 8 hrs by ELISA plate reader analysis relative to control; assay type: functional; procedure, shortened: as §2
Staphylococcus aureus [7] = assay: Downregulation of hla gene expression in Staphylococcus aureus at 50 umol/L after 8 hrs by real-time RT-PCR analysis relative to control; assay type: functional, organism-based
Procedure, shortened: (§3)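 S. aureus ATCC 25923 at 2×10^7 CFU/mL in LB was exposed to 50 µmol/L compound, or LB alone, for 8 h at 37 °C. Total RNA was analysed by TaqMan real-time RT-PCR or semi-quantitative RT-PCR, normalised to gyrB. Fold change is versus time-matched medium-only cultures, with data pooled from three experiments.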

Staphylococcus aureus [8] = assay: Downregulation of hla gene expression in Staphylococcus aureus at 50 umol/L after 8 hrs by semi-quantitative RT-PCR analysis relative to control; assay type: functional, organism-based; procedure, shortened: as §3
Staphylococcus aureus [9] = assay: Upregulation of sbi gene expression in Staphylococcus aureus at 50 umol/L after 8 hrs by real-time RT-PCR analysis relative to control; assay type: functional, organism-based; procedure, shortened: as §3
Staphylococcus aureus [10] = assay: Upregulation of sbi gene expression in Staphylococcus aureus at 50 umol/L after 8 hrs by semi-quantitative RT-PCR analysis relative to control; assay type: functional, organism-based; procedure, shortened: as §3
Staphylococcus aureus [11] = assay: Downregulation of mecA gene expression in Staphylococcus aureus at 50 umol/L after 8 hrs by real-time RT-PCR analysis relative to control; assay type: functional; procedure, shortened: as §3
Staphylococcus aureus [12] = assay: Downregulation of mecA gene expression in Staphylococcus aureus at 50 umol/L after 8 hrs by semi-quantitative RT-PCR analysis relative to control; assay type: functional; procedure, shortened: as §3
Staphylococcus aureus [13] = assay: Downregulation of saeR gene expression in Staphylococcus aureus at 50 umol/L after 8 hrs by real-time RT-PCR analysis relative to control; assay type: functional, organism-based; procedure, shortened: as §3
Staphylococcus aureus [14] = assay: Downregulation of saeR gene expression in Staphylococcus aureus at 50 umol/L after 8 hrs by semi-quantitative RT-PCR analysis relative to control; assay type: functional, organism-based; procedure, shortened: as §3
Staphylococcus aureus [15] = assay: Upregulation of hla gene expression in Staphylococcus aureus at 50 umol/L after 8 hrs by real-time RT-PCR analysis relative to control; assay type: functional, organism-based; procedure, shortened: as §3
Staphylococcus aureus [16] = assay: Upregulation of hla gene expression in Staphylococcus aureus at 50 umol/L after 8 hrs by semi-quantitative RT-PCR analysis relative to control; assay type: functional, organism-based; procedure, shortened: as §3
Staphylococcus aureus [17] = assay: Upregulation of mecA gene expression in Staphylococcus aureus at 50 umol/L after 8 hrs by real-time RT-PCR analysis relative to control; assay type: functional, organism-based; procedure, shortened: as §3
Staphylococcus aureus [18] = assay: Upregulation of mecA gene expression in Staphylococcus aureus at 50 umol/L after 8 hrs by semi-quantitative RT-PCR analysis relative to control; assay type: functional, organism-based; procedure, shortened: as §3

Structure (SMILES)	inhibition of growth at 100 µM (Bacillus subtilis [1]) [%]	inhibition of growth at 100 µM (Staphylococcus aureus [2]) [%]	MBC (Staphylococcus aureus [4]) [µM]	inhibition of growth at 100 µM (Escherichia coli [5]) [%]	also measured
CN[C@@H]1[C@H](O[C@H]2[C@H](O[C@H]3[C@H](O)[C@@H](O)[C@H](N=C(N)N)[C@@H](O)[C@@H]3N=C(N)N)O[C@@H](C)[C@]2(O)C=O)O[C@@H](CO)[C@H](O)[C@H]1O [STREPTOMYCIN]	94.1	97	1.3 (≈ 0.756 µg/mL)	–	MBC (Bacillus subtilis [3]): 2.1 µM (≈ 1.22 µg/mL)
CC1(C)S[C@@H]2[C@H](NC(=O)[C@H](N)c3ccccc3)C(=O)N2[C@H]1C(=O)O [AMPICILLIN]	–	–	–	99.3	MBC (Escherichia coli [6]): 1.8 µM (≈ 0.629 µg/mL)
O=C(N/N=C/c1cc([N+](=O)[O-])ccc1O)c1ccncc1	–	–	–	41.8	–
CC(C)(C)c1cc(/C=N/NC(=O)c2ccccc2O)c(O)c(C(C)(C)C)c1	–	70.9	19 (≈ 7 µg/mL)	13.9	Activity (Staphylococcus aureus [7]): Active; Activity (Staphylococcus aureus [8]): Active; Activity (Staphylococcus aureus [9]): Active; Activity (Staphylococcus aureus [10]): Active; fold change (FC) (Staphylococcus aureus [11]): 2; fold change (FC) (Staphylococcus aureus [12]): 2; Activity (Staphylococcus aureus [13]): Active; Activity (Staphylococcus aureus [14]): Active
COC(=O)[C@H](Cc1ccccc1)/N=C/c1ccccc1O	4.21	86.9	13.8 (≈ 3.91 µg/mL)	14.6	Activity (Staphylococcus aureus [15]): Active; Activity (Staphylococcus aureus [16]): Active; Activity (Staphylococcus aureus [9]): Active; Activity (Staphylococcus aureus [10]): Active; Activity (Staphylococcus aureus [17]): Active; Activity (Staphylococcus aureus [18]): Active; Activity (Staphylococcus aureus [13]): Active; Activity (Staphylococcus aureus [14]): Active
O=C(N/N=C/c1ccccc1O)c1ccncc1 [SALINAZID]	–	–	–	6.81	–
CC(C)(C)c1cc(/C=N/NC(=O)COc2ccc(Cl)cc2)c(O)c(C(C)(C)C)c1	19.7	–	–	10.5	–
O=C(O)[C@H](Cc1ccccc1)/N=C/c1ccccc1O	–	–	–	22.7	–
O=C(N/N=C/c1ccccc1O)c1ccccc1O	–	–	–	11.8	–
COc1ccc(CC(=O)N/N=C/c2cc(Br)ccc2O)cc1	1.01	–	–	–	–
